# Test results taken from ChEMBL document CHEMBL1148336, “3-Aminopyrazole inhibitors of CDK2/cyclin A as antitumor agents. 1. Lead finding” (J Med Chem, 2004).
# Columns and labels:
# [1] = Ability of compound to bind to plasma protein was evaluated in HSA cells; format: ADME, cell-based; conditions: mouse, HSA cells (so in the source), read-out: PPB
# Procedure, shortened: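 HPLC retention time measured on a column coupled with human serum albumin. Percent bound is assigned by comparing the retention time with those of known standards.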
# [2] = Total body clearance was evaluated for the compound after i.v. administration at a dose of 5 mg/kg was measured in rats; format: ADME, organism-based; parameters: dose 5 mg/kg, route intravenous; conditions: rat, in vivo, iv
# Procedure, shortened: (§1)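 Male Sprague Dawley rats (~270), fasted overnight, received a single iv or oral dose in PEG400, 4% Tween 80/dextrose (60:40), three rats per route. Jugular/catheter blood was drawn predose and at 5, 15 and 30 min and 1, 2, 4, 6 and 24 h, and plasma was analysed by LC/MS/MS. Analysis was noncompartmental: Cmax/Tmax observed, AUC by linear trapezoidal rule, and F from dose-normalized oral/iv AUC.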
# [3] = species on record: Rattus norvegicus; assay: Metabolic rate for compound was observed in rat hepatocytes; format: ADME, Liver, Hepatocyte
# Procedure, shortened: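 Compound at 1 μM was incubated with 10^6 rat hepatocytes in 1 mL Leibovitz's medium at 37 °C with shaking. Samples were taken at 0.5–90 min and quenched in ice-cold acetonitrile. Parent was quantified by LC/MS/MS, with hepatocyte-free controls and reference clearance drugs.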
# [4] = test system: Rattus norvegicus; assay: Maximal concentration in male Sprague-Dawley rats after 5 mg/kg intravenous dose; format: ADME, organism-based; parameters: dose 5 mg/kg, route intravenous; conditions: in vivo; procedure, shortened: as §1
# [5] = Steady-state volume of distribution was evaluated for the compound after i.v. administration at a dose of 5 mg/kg was measured in rats; format: ADME, organism-based; parameters: dose 5 mg/kg, route intravenous; conditions: rat, in vivo, iv, read-out: Vss; procedure, shortened: as §1
# [6] = test system: Rattus norvegicus; assay: In vivo half-life period for compound after i.v. administration at a dose of 5 mg/kg was measured in rats; format: ADME, organism-based; parameters: dose 5 mg/kg, route intravenous; conditions: iv; procedure, shortened: as §1
# [7] = Oral bioavailability after oral (po) administration at a dose of 10 mg/kg was measured in rats; format: ADME, organism-based; conditions: rat, in vivo, read-out: Bioavailabiility; procedure, shortened: as §1
# [8] = Solubility of compound was determined in buffer at a pH of 7; format: physicochemical; conditions: pH 7
# Procedure, shortened: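 Nonequilibrium turbidimetric solubility. 10 mM DMSO stock was diluted into pH 7 buffer (2.5% DMSO), and turbidity was read at 50 and 250 μM. Solubility is the average of the highest clear and lowest turbid concentrations.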
# [9] = biological target: CDC7/DBF4 (Cell division cycle 7-related protein kinase/Activator of S phase kinase) (Homo sapiens, UniProt O00311); assay: Inhibition of CDC7/DBF4 kinase activity; format: protein-complex assay
# Procedure, shortened: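 Recombinant CDC7/DBF4 (insect cells), 18 nM, with MCM2 substrate in 50 mM Hepes pH 7.5, 5 mM MgCl2, 1 mM DTT, 3 μM NaVO3. ATP/33P-γ-ATP at 2Km, substrate at 5Km, 1% DMSO, compound 10 to 0.0015 μM in 3-fold steps, 30–90 min at room temperature. SPA bead capture.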
# [10] = biological target: Casein kinase II (Homo sapiens, UniProt P19784+P67870+P68400); assay: Inhibition of Casein kinase 2; format: protein-complex assay
# Sequence of Casein kinase II (P67870 whole entry): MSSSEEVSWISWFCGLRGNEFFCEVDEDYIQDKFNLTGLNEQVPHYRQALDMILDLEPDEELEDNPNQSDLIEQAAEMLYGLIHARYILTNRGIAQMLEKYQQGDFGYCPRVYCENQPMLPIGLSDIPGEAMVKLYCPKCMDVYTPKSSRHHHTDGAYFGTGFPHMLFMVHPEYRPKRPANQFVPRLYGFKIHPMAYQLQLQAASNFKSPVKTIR
# Sequence of Casein kinase II (P68400 whole entry): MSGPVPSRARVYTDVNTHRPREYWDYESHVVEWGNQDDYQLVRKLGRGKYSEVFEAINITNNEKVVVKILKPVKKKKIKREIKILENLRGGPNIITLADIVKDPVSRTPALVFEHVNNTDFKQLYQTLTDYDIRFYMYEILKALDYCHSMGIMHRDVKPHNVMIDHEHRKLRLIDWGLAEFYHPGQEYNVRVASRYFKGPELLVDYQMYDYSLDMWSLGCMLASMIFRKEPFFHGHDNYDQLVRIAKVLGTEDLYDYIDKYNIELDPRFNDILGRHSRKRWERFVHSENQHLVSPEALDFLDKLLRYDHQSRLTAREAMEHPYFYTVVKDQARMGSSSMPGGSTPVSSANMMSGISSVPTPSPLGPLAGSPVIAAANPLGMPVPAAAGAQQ
# Sequence of Casein kinase II (P19784 whole entry): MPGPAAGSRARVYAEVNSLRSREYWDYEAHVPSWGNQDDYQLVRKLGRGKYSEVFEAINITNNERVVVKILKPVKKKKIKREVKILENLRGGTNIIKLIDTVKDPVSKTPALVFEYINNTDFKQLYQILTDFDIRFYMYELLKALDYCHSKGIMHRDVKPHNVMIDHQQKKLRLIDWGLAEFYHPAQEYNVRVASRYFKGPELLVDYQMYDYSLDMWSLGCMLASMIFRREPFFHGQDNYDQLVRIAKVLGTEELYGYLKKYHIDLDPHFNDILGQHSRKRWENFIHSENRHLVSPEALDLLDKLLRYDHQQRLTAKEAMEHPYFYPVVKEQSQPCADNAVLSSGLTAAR
# Procedure, shortened: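 33P-γ-ATP/ATP at 2Km, substrate 5Km, 1% DMSO, 3-fold dilutions from 10 μM, 30–90 min at room temperature. Phosphorylated substrate counted by SPA. Four-parameter logistic IC50, mean of at least two experiments.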
# [11] = biological target: Fibroblast growth factor receptor 1 (Homo sapiens, UniProt P11362); assay: Inhibition of Fibroblast growth factor receptor 1
# Procedure, shortened: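 Radiolabelled ATP at 2Km, substrate 5Km, 1% DMSO, compound 10 to 0.0015 μM, 30–90 min at room temperature. SPA capture.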
# [12] = biological target: Glycogen synthase kinase-3 beta (Homo sapiens, UniProt P49841); assay: Inhibition of Glycogen synthase kinase-3 beta
# Procedure, shortened: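 GSK-3β at 20 nM (in-house, insect cells), MBP substrate, 50 mM Hepes pH 7.5, 3 mM MgCl2, 3 mM MnCl2, 1 mM DTT, 3 μM NaVO3. ATP/33P-γ-ATP 2Km, substrate 5Km, 1% DMSO. 3-fold dilutions from 10 μM, 30–90 min at room temperature. SPA.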
# [13] = biological target: Insulin receptor (Homo sapiens, UniProt P06213); assay: Inhibition of IR kinase activity
# Procedure, shortened: (§2)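 Radiometric kinase assay. Enzyme (0.7–100 nM) and substrate (5Km) incubated with ATP/33P-γ-ATP (2Km) and compound serially diluted 3-fold from 10 to 0.0015 μM, 1% DMSO, 30–90 min at room temperature. Product separated by SPA, Dowex or phosphocellulose filter, then counted.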
# [14] = biological target: Mast/stem cell growth factor receptor Kit (Homo sapiens, UniProt P10721); assay: Inhibition of KIT kinase activity; procedure, shortened: as §2
# Sequence of Mast/stem cell growth factor receptor Kit (P10721 whole entry): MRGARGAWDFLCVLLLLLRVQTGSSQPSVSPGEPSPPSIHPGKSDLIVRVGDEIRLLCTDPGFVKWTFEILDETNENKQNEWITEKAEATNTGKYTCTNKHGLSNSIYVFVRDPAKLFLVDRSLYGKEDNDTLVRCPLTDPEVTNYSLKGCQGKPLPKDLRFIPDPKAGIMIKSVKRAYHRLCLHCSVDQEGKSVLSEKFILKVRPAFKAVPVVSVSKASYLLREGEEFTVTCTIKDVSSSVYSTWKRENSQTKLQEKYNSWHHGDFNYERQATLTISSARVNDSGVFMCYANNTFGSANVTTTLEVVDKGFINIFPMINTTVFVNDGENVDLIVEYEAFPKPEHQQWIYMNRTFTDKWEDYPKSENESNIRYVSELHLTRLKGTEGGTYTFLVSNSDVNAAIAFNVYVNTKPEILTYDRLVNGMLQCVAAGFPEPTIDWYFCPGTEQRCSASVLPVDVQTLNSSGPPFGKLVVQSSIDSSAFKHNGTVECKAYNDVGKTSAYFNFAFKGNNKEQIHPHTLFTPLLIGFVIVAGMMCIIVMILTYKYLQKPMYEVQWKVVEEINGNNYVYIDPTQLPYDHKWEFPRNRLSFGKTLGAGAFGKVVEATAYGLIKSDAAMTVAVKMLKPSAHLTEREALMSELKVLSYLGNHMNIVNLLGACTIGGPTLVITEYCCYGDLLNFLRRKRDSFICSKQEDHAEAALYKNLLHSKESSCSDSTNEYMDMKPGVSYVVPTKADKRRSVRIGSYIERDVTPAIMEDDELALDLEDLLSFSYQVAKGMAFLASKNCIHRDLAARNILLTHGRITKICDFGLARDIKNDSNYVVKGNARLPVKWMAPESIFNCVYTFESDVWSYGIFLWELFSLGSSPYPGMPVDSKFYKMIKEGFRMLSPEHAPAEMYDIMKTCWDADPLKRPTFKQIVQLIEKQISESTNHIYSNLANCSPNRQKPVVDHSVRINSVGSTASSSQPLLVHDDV
# [15] = biological target: Mitogen-activated protein kinase 1 (Homo sapiens, UniProt P28482); assay: Inhibition of Mitogen-activated protein kinase 1 activity
# Sequence of Mitogen-activated protein kinase 1 (P28482 whole entry): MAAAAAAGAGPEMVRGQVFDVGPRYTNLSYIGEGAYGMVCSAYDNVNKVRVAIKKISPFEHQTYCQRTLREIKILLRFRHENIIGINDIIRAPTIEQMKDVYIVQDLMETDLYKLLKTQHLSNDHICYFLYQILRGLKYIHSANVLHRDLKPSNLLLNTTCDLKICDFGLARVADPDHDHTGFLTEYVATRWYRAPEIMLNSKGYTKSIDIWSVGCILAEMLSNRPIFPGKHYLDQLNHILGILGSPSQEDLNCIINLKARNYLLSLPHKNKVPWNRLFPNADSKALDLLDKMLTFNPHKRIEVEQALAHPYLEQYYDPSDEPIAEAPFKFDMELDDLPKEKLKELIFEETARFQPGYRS
# Procedure, shortened: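 ERK-2 at 3 nM (insect-cell recombinant) with MBP in Tris-HCl pH 7.4 10 mM, MgCl2 10 mM, DTT 7.4 mM. ATP/33P-γ-ATP 2Km, substrate 5Km, 1% DMSO, 10 to 0.0015 μM compound, 30–90 min at room temperature. Dowex resin (formate, pH 3) removed free ATP; supernatant counted.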
# [16] = biological target: 3-phosphoinositide-dependent protein kinase 1 (Homo sapiens, UniProt O15530); assay: Inhibition of PDK1 kinase activity; procedure, shortened: as §2
# [17] = biological target: Protein kinase C beta type (Homo sapiens, UniProt P05771); assay: Inhibition of Protein kinase C beta
# Sequence of Protein kinase C beta type (P05771 whole entry): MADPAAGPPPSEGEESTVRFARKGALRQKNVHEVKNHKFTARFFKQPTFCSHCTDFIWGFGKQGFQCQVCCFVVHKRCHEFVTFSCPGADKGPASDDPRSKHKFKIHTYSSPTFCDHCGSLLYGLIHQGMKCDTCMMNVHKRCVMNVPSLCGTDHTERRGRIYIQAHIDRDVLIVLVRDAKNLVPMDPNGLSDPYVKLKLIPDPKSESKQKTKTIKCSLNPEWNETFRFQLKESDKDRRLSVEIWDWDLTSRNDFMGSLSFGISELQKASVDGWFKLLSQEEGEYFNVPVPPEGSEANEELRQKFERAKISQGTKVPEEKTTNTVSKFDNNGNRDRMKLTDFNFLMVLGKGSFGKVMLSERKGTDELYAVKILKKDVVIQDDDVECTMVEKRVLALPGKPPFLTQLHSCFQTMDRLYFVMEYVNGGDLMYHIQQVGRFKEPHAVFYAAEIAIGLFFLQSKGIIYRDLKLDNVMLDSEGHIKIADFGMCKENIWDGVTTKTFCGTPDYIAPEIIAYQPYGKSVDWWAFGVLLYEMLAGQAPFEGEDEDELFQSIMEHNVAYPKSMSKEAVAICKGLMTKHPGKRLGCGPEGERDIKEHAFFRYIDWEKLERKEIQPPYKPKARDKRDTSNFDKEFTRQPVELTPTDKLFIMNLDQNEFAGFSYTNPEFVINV
# Procedure, shortened: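 PKCβ was commercially sourced. It was used at 0.7–100 nM enzyme with substrate at 5Km and ATP/33P-γ-ATP at 2Km, 1% DMSO, and compound in 3-fold steps from 10 to 0.0015 μM, for 30–90 min at room temperature. Phosphorylated product was separated and counted. Four-parameter logistic IC50, mean of at least two experiments.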
# [18] = biological target: Serine/threonine-protein kinase PLK1 (Homo sapiens, UniProt P53350); assay: Inhibition of PLK1 kinase; procedure, shortened: as §2
# [19] = biological target: Tyrosine-protein kinase Lyn (Homo sapiens, UniProt P07948); assay: Inhibition of Protein tyrosine kinase Lyn; procedure, shortened: as §2
# [20] = biological target: Inhibitor of nuclear factor kappa-B kinase subunit epsilon (Homo sapiens, UniProt Q14164); assay: Inhibition of IKKi (IKK epsilon) kinase activity; procedure, shortened: as §2
# Sequence of Inhibitor of nuclear factor kappa-B kinase subunit epsilon (Q14164 whole entry): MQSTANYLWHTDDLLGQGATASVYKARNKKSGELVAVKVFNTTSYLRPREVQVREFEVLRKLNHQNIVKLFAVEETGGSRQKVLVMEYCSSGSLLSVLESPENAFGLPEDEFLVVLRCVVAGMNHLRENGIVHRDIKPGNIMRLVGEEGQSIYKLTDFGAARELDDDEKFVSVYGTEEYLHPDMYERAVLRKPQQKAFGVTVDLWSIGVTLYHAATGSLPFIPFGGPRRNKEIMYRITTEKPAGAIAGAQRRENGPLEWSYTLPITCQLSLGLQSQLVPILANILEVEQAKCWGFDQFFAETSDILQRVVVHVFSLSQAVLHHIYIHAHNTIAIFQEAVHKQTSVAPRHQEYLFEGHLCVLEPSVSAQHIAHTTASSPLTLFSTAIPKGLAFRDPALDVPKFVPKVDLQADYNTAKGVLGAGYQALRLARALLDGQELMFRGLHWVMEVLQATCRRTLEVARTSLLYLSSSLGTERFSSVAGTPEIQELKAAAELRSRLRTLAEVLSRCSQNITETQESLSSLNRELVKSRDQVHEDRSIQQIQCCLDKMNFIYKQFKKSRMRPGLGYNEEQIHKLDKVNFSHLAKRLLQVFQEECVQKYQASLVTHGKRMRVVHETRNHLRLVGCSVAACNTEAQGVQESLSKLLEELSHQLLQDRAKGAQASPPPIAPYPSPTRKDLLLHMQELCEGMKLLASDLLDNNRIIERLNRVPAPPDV
# [21] = biological target: Vascular endothelial growth factor receptor 3 (Homo sapiens, UniProt P35916); assay: Inhibition of Vascular endothelial growth factor receptor 3; procedure, shortened: as §2
# [22] = biological target: Tyrosine-protein kinase Lck (Homo sapiens, UniProt P06239); assay: Inhibition of p56 lck tyrosine kinase; procedure, shortened: as §2
# Sequence of Tyrosine-protein kinase Lck (P06239 whole entry): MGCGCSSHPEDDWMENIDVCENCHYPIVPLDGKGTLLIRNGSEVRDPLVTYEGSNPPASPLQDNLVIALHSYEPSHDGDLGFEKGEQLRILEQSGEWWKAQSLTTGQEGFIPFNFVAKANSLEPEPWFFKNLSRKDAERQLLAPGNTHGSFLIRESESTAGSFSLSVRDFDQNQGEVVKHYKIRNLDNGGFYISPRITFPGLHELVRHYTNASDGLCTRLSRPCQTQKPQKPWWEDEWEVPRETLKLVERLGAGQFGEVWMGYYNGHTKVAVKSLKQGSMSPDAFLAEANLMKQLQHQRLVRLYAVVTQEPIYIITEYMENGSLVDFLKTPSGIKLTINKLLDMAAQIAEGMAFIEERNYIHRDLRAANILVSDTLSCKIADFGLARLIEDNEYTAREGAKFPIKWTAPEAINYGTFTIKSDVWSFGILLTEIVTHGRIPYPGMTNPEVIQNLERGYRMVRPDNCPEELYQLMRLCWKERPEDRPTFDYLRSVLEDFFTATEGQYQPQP
# [23] = biological target: Tyrosine-protein kinase ZAP-70 (Homo sapiens, UniProt P43403); assay: Inhibition of Zeta-chain (TCR) associated protein kinase 70 kDa (ZAP70); procedure, shortened: as §2
# Sequence of Tyrosine-protein kinase ZAP-70 (P43403 whole entry): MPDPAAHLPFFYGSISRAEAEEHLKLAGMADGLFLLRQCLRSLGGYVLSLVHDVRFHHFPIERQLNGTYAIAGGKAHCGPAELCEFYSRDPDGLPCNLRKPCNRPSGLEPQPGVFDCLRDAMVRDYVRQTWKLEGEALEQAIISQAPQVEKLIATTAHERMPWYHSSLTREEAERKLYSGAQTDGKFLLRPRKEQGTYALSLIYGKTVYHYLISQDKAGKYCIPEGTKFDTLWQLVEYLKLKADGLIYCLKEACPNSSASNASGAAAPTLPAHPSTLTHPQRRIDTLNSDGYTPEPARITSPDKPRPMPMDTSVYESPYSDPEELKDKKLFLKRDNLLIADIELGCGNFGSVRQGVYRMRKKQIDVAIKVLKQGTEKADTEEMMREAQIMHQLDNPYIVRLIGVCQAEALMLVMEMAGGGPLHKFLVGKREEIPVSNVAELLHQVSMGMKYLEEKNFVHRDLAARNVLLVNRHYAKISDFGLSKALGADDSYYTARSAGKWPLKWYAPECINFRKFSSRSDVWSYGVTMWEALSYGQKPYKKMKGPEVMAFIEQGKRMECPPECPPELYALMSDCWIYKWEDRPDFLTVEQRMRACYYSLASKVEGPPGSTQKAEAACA
# [24] = biological target: Serine/threonine-protein kinase PAK 4 (Homo sapiens, UniProt O96013); assay: Inhibition of PAK4 kinase; procedure, shortened: as §2
# [25] = biological target: High affinity nerve growth factor receptor (Homo sapiens, UniProt P04629); assay: Inhibition of Trk A kinase activity; procedure, shortened: as §2
# [26] = biological target: Hepatocyte growth factor receptor (Homo sapiens, UniProt P08581); assay: Inhibition of MET kinase activity; procedure, shortened: as §2
# [27] = biological target: Aurora kinase A (Homo sapiens) (UniProt O14965); assay: Inhibition of Aurora kinase A
smiles,measurement,setting,value
O=C(Cc1ccc2ccccc2c1)Nc1cc(C2CC2)n[nH]1,fraction unbound,[1],0.01
same,clearance,[2],13.5 mL/min/kg
same,Metabolic rate,[3],27.8 mL/min/kg
same,Cmax,[4],19.4 µM
same,Vd,[5],1.06 L/kg
same,T1/2,[6],1 h
same,bioavailability,[7],89.8%
same,solubility,[8],22 µM
same,IC50,[9],> 10 µM
same,IC50,[10],> 10 µM
same,IC50,[11],> 10 µM
same,IC50,[12],1.91 µM
same,IC50,[13],> 10 µM
same,IC50,[14],> 10 µM
same,IC50,[15],4.6 µM
same,IC50,[16],> 10 µM
same,IC50,[17],> 10 µM
same,IC50,[18],> 10 µM
same,IC50,[19],> 10 µM
same,IC50,[20],> 10 µM
same,IC50,[21],> 10 µM
same,IC50,[22],> 10 µM
same,IC50,[23],> 10 µM
same,IC50,[24],> 10 µM
same,IC50,[25],> 10 µM
same,IC50,[26],> 10 µM
same,IC50,[27],> 10 µM
